Results: ChEMBL document CHEMBL1152560, “Substituted 2-arylbenzothiazoles as kinase inhibitors: hit-to-lead optimization” (Bioorg Med Chem, 2009)

Experiments:
Aurora kinase A = molecular target: T1, Aurora kinase A (Homo sapiens, UniProt O14965); experiment: Inhibition of Aurora-A by microplate scintillation counting
T1 sequence (O14965 whole entry): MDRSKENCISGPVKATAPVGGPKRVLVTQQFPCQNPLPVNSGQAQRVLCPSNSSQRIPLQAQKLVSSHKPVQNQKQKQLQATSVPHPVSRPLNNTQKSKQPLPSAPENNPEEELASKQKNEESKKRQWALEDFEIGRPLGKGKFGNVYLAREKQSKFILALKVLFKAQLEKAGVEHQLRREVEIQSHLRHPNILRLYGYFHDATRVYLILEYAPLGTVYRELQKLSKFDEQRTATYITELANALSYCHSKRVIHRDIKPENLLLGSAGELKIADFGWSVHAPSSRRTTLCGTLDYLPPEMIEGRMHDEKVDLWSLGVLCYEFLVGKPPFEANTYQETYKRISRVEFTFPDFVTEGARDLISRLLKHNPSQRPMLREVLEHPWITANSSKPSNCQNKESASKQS
In short: (§1)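 Substrates: tetra(LRRWSLG) for Aurora A/B; poly(Ala,Glu,Lys,Tyr)6:2:5:1 for PDGFRβ; poly(Glu,Tyr)4:1 for TIE2 and VEGFR2. Stopped with 2% H3PO4.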

Aurora kinase B = Aurora kinase B (Homo sapiens, UniProt Q96GD4); experiment: Inhibition of Aurora-B by microplate scintillation counting; in short: as §1
[1] = molecular target: T2, Epidermal growth factor receptor (Homo sapiens, UniProt P00533); experiment: Inhibition of wild type EGF-R by microplate scintillation counting
[2] = molecular target: Vascular endothelial growth factor receptor 2 (Homo sapiens, UniProt P35968); experiment: Inhibition of VEGFR2 by microplate scintillation counting
Angiopoietin-1 receptor [3] = molecular target: T3, Angiopoietin-1 receptor (Homo sapiens, UniProt Q02763); experiment: Inhibition of TIE2 by microplate scintillation counting
[4] = molecular target: Receptor tyrosine-protein kinase erbB-2 (Homo sapiens, UniProt P04626); experiment: Inhibition of ERBB2 by microplate scintillation counting
In short: (§2)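 Radiometric FlashPlate assay using recombinant kinase (10–200 ng/well) with poly(Glu,Tyr)4:1 substrate. Buffer: 60 mM HEPES-NaOH pH 7.5, 3 mM MgCl2, 3 mM MnCl2, 3 µM orthovanadate, 1.2 mM DTT, PEG 20000, 1 µM [γ-33P]-ATP. Run 80 min at 30 °C, stopped with H3PO4, and 33P incorporation counted.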

[5] = molecular target: Platelet-derived growth factor receptor beta (Homo sapiens, UniProt P09619); experiment: Inhibition of PDGFRbeta by microplate scintillation counting; in short: as §1
[6] = molecular target: Vascular endothelial growth factor receptor 3 (Homo sapiens, UniProt P35916); experiment: Inhibition of VEGFR3 by microplate scintillation counting; in short: as §2
[7] = molecular target: T2, Epidermal growth factor receptor; experiment: Inhibition of EGFR in human HCT116 cells by cellular phosphorylation assay
Angiopoietin-1 receptor [8] = molecular target: T3, Angiopoietin-1 receptor; experiment: Inhibition of TIE2 in human HCT116 cells by cellular phosphorylation assay; assay type: cell-based, HCT-116
In short: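 TIE2 autophosphorylation in cells expressing the receptor. Compound was applied, cells were stimulated, then lysed with phosphoprotein levels preserved. Phosphorylation was quantified by sandwich ELISA with a receptor-specific capture antibody and anti-phosphotyrosine antibody, relative to the stimulated high control.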

Chain of Vascular endothelial growth factor receptor 3 (P35916 whole entry): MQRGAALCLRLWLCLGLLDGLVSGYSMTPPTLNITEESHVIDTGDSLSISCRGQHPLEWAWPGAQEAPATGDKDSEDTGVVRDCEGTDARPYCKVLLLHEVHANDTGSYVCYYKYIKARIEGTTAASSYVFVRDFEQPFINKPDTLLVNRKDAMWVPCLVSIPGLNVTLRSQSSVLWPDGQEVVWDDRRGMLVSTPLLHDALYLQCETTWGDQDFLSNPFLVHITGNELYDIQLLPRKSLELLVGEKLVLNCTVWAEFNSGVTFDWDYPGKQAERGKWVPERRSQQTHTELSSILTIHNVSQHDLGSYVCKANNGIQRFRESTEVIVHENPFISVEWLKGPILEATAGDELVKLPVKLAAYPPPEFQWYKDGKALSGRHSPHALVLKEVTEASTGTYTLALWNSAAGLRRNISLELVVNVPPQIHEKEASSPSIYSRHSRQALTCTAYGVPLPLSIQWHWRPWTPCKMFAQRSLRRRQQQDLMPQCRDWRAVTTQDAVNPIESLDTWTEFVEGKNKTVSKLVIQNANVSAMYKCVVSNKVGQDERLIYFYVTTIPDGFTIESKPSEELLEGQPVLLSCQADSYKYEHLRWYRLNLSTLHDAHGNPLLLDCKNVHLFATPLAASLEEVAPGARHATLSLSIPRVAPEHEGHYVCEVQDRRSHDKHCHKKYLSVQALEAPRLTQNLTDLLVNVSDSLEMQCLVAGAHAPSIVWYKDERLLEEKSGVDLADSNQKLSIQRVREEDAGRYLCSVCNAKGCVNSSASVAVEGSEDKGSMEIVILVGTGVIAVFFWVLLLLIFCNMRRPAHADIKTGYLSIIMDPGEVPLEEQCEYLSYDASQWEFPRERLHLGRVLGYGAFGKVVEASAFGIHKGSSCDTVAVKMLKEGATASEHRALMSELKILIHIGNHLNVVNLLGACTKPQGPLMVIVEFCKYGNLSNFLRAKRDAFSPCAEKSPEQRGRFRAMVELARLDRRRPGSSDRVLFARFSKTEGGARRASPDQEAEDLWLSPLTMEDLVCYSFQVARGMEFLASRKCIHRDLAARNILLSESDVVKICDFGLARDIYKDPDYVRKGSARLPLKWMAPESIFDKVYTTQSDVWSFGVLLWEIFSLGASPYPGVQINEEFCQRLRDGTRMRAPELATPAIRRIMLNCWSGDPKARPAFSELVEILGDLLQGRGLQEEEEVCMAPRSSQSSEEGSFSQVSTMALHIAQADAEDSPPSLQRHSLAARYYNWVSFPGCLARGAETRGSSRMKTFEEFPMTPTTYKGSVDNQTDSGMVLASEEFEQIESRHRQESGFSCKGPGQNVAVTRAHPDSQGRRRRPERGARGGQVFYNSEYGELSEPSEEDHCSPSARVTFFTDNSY
Chain of Receptor tyrosine-protein kinase erbB-2 (P04626 whole entry): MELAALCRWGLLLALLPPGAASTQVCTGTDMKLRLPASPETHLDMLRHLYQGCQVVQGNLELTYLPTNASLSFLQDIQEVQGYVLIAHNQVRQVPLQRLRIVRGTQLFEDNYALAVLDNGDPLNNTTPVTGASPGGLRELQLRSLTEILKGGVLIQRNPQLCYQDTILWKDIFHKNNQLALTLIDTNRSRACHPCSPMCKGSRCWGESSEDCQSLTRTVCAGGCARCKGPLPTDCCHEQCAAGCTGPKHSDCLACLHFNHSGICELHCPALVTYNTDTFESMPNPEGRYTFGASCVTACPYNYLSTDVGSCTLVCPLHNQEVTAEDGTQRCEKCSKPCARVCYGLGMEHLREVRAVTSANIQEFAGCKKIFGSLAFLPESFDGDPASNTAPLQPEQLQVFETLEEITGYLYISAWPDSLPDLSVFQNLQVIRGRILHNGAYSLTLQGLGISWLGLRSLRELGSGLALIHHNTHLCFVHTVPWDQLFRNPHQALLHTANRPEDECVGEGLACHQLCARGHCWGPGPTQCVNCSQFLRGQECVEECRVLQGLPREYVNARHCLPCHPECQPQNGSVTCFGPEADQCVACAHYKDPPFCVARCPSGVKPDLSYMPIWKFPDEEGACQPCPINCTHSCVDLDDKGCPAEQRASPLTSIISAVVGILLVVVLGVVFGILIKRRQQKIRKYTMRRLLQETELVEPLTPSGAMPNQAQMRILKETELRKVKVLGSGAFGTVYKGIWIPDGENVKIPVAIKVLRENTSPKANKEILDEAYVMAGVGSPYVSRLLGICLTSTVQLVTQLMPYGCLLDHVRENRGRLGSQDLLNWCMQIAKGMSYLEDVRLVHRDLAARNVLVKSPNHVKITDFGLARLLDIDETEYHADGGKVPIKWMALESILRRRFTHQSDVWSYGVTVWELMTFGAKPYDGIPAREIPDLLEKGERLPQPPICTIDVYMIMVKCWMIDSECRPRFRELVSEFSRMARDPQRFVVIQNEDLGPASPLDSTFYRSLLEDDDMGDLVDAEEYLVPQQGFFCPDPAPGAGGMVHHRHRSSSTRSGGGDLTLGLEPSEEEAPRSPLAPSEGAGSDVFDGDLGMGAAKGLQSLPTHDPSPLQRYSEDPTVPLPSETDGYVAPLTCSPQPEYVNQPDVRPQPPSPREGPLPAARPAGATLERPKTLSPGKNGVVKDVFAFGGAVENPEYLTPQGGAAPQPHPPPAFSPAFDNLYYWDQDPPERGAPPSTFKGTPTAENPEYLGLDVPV
T3 sequence (Q02763 whole entry): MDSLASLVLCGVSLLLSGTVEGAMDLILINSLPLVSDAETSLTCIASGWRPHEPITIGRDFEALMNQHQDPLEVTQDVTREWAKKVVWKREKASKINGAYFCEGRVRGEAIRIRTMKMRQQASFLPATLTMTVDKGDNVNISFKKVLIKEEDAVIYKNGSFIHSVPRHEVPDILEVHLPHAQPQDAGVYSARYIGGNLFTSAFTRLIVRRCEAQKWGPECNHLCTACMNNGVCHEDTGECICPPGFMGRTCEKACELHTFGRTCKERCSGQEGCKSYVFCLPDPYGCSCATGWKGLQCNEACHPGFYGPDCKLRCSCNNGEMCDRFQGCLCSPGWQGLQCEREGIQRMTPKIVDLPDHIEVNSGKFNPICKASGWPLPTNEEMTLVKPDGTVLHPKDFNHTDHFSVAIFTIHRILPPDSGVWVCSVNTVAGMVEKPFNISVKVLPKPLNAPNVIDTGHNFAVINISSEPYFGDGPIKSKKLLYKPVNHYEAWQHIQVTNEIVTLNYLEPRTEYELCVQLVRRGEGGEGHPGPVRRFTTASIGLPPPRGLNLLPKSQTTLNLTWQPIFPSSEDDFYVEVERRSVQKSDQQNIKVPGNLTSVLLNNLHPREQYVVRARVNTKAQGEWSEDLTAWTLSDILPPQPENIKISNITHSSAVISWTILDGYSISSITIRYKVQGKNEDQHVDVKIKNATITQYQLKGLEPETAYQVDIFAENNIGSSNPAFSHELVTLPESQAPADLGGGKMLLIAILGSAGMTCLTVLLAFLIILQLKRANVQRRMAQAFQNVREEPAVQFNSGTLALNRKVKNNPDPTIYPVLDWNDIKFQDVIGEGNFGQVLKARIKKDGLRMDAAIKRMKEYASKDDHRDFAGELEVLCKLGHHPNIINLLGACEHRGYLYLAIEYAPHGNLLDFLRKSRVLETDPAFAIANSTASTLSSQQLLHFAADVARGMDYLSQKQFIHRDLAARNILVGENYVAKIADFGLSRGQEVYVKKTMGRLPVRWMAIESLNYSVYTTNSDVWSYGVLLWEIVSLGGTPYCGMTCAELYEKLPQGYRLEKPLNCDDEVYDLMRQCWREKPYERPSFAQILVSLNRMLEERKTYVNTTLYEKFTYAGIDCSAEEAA
Chain of Aurora kinase B (Q96GD4 whole entry): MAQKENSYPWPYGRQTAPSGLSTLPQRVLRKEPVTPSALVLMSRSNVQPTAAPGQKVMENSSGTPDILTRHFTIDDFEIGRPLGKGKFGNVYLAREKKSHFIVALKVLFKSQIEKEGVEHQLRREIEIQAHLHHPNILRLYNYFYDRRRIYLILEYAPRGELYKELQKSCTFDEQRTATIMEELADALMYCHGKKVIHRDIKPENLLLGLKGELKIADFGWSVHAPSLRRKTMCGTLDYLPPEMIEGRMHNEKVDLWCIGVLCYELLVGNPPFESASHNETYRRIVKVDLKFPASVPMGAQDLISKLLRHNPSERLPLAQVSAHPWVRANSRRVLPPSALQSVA

Compound	IC50 (Aurora kinase A)	IC50 (Aurora kinase B)	IC50 [1]	IC50 [2]	IC50 (Angiopoietin-1 receptor [3])	IC50 [4]	IC50 [5]	IC50 [6]	EC50 [7]	EC50 (Angiopoietin-1 receptor [8])
COc1cc2c(Nc3ccc(-c4nc5ccccc5s4)cc3F)ncnc2cc1OCCCN1CCN(C)CC1	26 nM	28 nM	805 nM	62 nM	29 nM	2400 nM	4400 nM	350 nM	> 10000 nM	2100 nM
COc1cc2c(Nc3ccc(-c4nc5cc(C(F)(F)F)ccc5s4)cc3)ncnc2cc1OCCCN1CCN(C)CC1	60 nM	120 nM	> 10000 nM	> 10000 nM	3300 nM	> 10000 nM	8200 nM	> 10000 nM	> 10000 nM	> 10000 nM
COc1cc2c(Nc3ccc(-c4nc5ccccc5s4)c(O)c3)ncnc2cc1OCCCN1CCN(C)CC1	91 nM	59 nM	110 nM	380 nM	120 nM	780 nM	4500 nM	520 nM	33000 nM	> 10000 nM
COc1cc2c(Nc3ccc(-c4nc5ccccc5s4)c(OC)c3)ncnc2cc1OCCCN1CCN(C)CC1	120 nM	300 nM	2 nM	1200 nM	110 nM	5 nM	2100 nM	7100 nM	9400 nM	> 10000 nM
